# Measured values published in PubChem BioAssay AID1899 (The Scripps Research Institute Molecular Screening Center, 2009).
# Among all 300,000 compounds or so, about 1,000 (0.33%) were called active. Only a selection was taken, and actives are over-represented in it overall. Values without a mark were called inactive.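 How the source made its calls: active means inhibition above the mean of all tested compounds plus 3 SD, set per screening campaign (cut at about 45% in these data); inactive means the rest.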
# System: HCV core protein (residues 1-106) dimerization
# Test: inhibitors of HCV core protein dimerization, primary screen, biochemical, TR-FRET, high-throughput (AID 1899)
# Conditions: TR-FRET GST/Flag-core106 dimerization, 1536-well; at 5 µM; hits give high values
# Outline: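 System – GST-tagged and Flag-tagged HCV core protein residues 1-106 · Repeats – one well for each compound · Technique – TR-FRET 671 and 617 nm emission · Doses – one concentration, 5 µM, in 0.5% DMSO · Times – 4 h, 22.5 °C incubation · Also added – Eu donor and XL665 acceptor anti-tag antibodies · Measure – percent inhibition of core106 dimerization signal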
row,SMILES,inhibition
1,CCc1ccc(NC(=O)Cn2ncn3c(cc4ccccc43)c2=O)cc1,13%
2,O=C(O)CCCC(=O)N1N=C(c2ccco2)CC1c1ccco1 (stereo not given),-3.41%
3,COc1ccccc1N(CC(=O)Nc1ccc(C(F)(F)F)cc1)S(C)(=O)=O,-4.98%
4,O=c1nc2s/c(=C\c3ccco3)c(=O)n2nc1Cc1ccccc1,22.3%
5,O=C(Nc1ccc(-n2ccnc2P(=O)(O)c2ccccc2)cc1)c1ccccc1Br,3.36%
6,CCOC(=O)c1c(C)[nH]c(C2=NNC(=NC(C)COC)SC2)c1C (stereo not given),-2.46%
7,Cc1cc(C(=O)N/N=C/c2ccc(O)c([N+](=O)[O-])c2)c(C)n1-c1ccc(F)cc1,70.4% (active)
8,Cc1ccc(C(=O)c2c(NC(=O)c3ccncc3)sc3c2CCCC3)cc1,-2.83%
9,O=C(NCc1ccccn1)c1ccc2nc(-c3ccco3)c(-c3ccco3)nc2c1,77.7% (active)
10,CN(C(=O)COC(=O)c1cc(-c2ccco2)nc2ccccc12)C1CCS(=O)(=O)C1 (stereo not given),77.2% (active)
11,CCOc1ccc(C(=O)NC(=S)Nc2ccc(N3CCOCC3)c(Cl)c2)cc1[N+](=O)[O-],15.3%
12,Cc1cc(C)n(CCNC(=O)CC2C(=O)NCCN2Cc2ccc(C)o2)n1 (stereo not given),2.72%
13,CCOC(=O)/C=c1\s/c(=C\c2ccc(C#N)cc2)c(=O)n1CC(=O)Nc1cccc(C)c1C,11.6%
14,COc1ccc(C(=O)c2c3ccc([N+](=O)[O-])cc3[n+]([O-])n2CCCN)cc1,1.89%
15,O=C(CSc1nnc(-c2ccc([N+](=O)[O-])cc2)o1)Nc1ccccn1,-13.9%
16,COCCN1C=C2C(=O)C(C)(OC(=O)C3CCCC3)C(=O)C=C2C=C1c1ccsc1 (stereo not given),-6.55%
17,COc1cccc(OC)c1CN(C)C(=O)c1cnccc1C(F)(F)F,-2.76%
18,Fc1cccc(Cl)c1CSc1ccc(-c2ccco2)nn1,19.9%
19,Cc1ccc(S(=O)(=O)N/N=C\c2cc3c(cc2[N+](=O)[O-])OCO3)cc1,2.28%
20,C=CCOc1ccc(Cl)cc1CNCCCN1CCOCC1,12.2%
21,O=C(Cc1coc2ccc3ccccc3c12)NCc1cccs1,10.5%
22,O=C(Nc1ccccc1C(=O)N1CCCCC1)c1ccco1,-1.76%
23,Cc1ccc(C(=O)c2coc3ccc(O)c(CN(C)C)c23)cc1,-5.01%
24,Cc1nn(CC(=O)N/N=C/c2ccc(F)cc2)c(C)c1[N+](=O)[O-],-5.44%
25,COc1ccc(NC(=O)Cn2ncn3c(cc4ccccc43)c2=O)c(OC)c1OC,50.6% (active)
26,C/C(=N\NC(=O)c1ccc(CSc2nc(C)cc(C)n2)cc1)C1CCCCC1,7.33%
27,Cc1ccc(NS(=O)(=O)c2c(C)[nH]c(=O)[nH]c2=O)cc1C,-1.79%
28,Cc1noc(/C=C/c2ccco2)c1S(=O)(=O)N1CCC(C(=O)Nc2ccc(Cl)cn2)CC1,9.46%

row,SMILES,inhibition
1,CSC1=N/C(=C\C=C\c2cccs2)C(=O)S1,60.2% (active)
2,Cc1ccc(C(=O)Nc2cccc3ncccc23)cc1[N+](=O)[O-],4.3%
3,O=C(CN1CCN(S(=O)(=O)/C=C/c2ccccc2)CC1)NC(=O)NCc1ccco1,47.9% (active)
4,O=C(O)CSc1nccn1-c1cccc(Cl)c1,-3.31%
5,CCCC(=O)Nc1ccc2c(c1)nc(CCNC(=O)c1ccco1)n2C,-7.25%
6,Cc1nn(C(=O)c2ccoc2C)c(N)c1-c1ccccc1,-11.9%
7,O=C(NC1CCCCC1)C1CCCN(S(=O)(=O)c2ccc(Br)s2)C1 (stereo not given),3.6%
8,Cc1cccc(NC(=O)CN2CCCN(S(=O)(=O)c3ccc(Br)s3)CC2)c1,3.89%
9,COc1ccc(NC(=O)c2cc(-c3cc(OC)c(OC)c(OC)c3)nc3ccccc23)c(OC)c1,-2.9%
10,COCCNC(=O)Nc1ccc2nc(-c3ccco3)c(-c3ccco3)nc2c1,83.7% (active)
11,Cc1ccc(NC(=S)NC(=O)/C=C/c2ccc(Cl)cc2)cc1,-5.71%
12,COC(=O)c1ccc2c(=O)n(CCN3CCOCC3)c(SCC(=O)Nc3cccc(OC)c3)nc2c1,-0.68%
13,C=CCC1(C#N)C(=S)NC(C)=C(C(=O)OCC)C1c1ccccc1 (stereo not given),-0.47%
14,C=CCOC(=O)C1=C(C)OC(N)=C(C#N)C1c1ccc(F)cc1 (stereo not given),-4.37%
15,Cc1ccc(-c2cc(C(=O)N/N=C/C=C/c3ccco3)c3ccccc3n2)cc1C,68.2% (active)
16,CC(c1ccco1)N(C(=O)c1ccc(S(=O)(=O)N2CCCCC2)cc1)c1ccccn1 (stereo not given),-1.02%
17,NC(=O)CCN1CCN(S(=O)(=O)/C=C/c2ccccc2)CC1,0.92%
18,CCOc1ccc(-c2nnn(CC(=O)N3CCN(c4ccc(OC)cc4)CC3)n2)cc1OCC,7.89%
19,CCOc1ccc(/C=C(/NC(=O)c2ccccc2)C(=O)NCCC(=O)O)cc1,2.36%
20,O=C(CCCN1C(=O)/C(=C\c2ccco2)SC1=S)Nc1cccc2ccccc12,50.6% (active)
21,CCOC(=O)C(=CNNc1ccsc1C(=O)OC)C(=O)OCC,-1.96%
22,O=S(=O)(Nc1ccc(O)c2ccccc12)c1ccc(OC(F)(F)F)cc1,-9.45%
23,O=C(COc1ccc(/C=N/NC(=O)c2ccc(O)cc2)cc1)Nc1ccc([N+](=O)[O-])cc1,55.5% (active)
24,COc1cccc(NC(=O)c2ccccc2N(Cc2ccccc2)S(C)(=O)=O)c1,1.86%
25,Cc1cccc(C2=N/C(=C/c3cccs3)C(=O)O2)c1,2.89%
26,CN(C(=O)COC(=O)c1nc(Cl)ccc1Cl)C1CCS(=O)(=O)C1 (stereo not given),5.01%
27,Cc1ccc(/C=C(\C#N)C(=O)Nc2cccc3ncccc23)o1,64.5% (active)
